Data set [1] deals with B16. Briefly: Binding of radioiodinated compound in B16 cells as a function of specific activity for melanoma at 6 hr after injecting at 1.8*10e-6 (uMol/mouse). The data set is classed as functional. The method, boiled down:
(§1)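 C57Bl/6 mice carried subcutaneous B16 melanoma. Melanoma and blood radioactivity were measured by γ-counting at 1 or 6 h and expressed as % ID/g (mean, n = 3).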

Data set [2] concerns Mus musculus. Briefly: (§2) Amount of urinary radioactivity collected within 4 hr after iv injection into C57B1/6 mice was analyzed by RP-HPLC. The data set is classed as functional, Urine.
The subject of data set [3] is B16. Briefly: Binding of radioiodinated compound in B16 cells as a function of specific activity for blood at 1 hr after injecting at 1.5(umol/mouse). The class given is functional. In short, it runs like this: as §1
The subject of data set [4] is B16. Briefly: Binding of radioiodinated compound in B16 cells as a function of specific activity for melanoma at 6 hr after injecting at 1.5*10e-3 (uMol/mouse). The class given is functional. In short, it runs like this:
as §1

Data set [5] deals with B16. Briefly: Binding of radioiodinated compound in B16 cells as a function of specific activity for melanoma after 1 hr injecting at 1.8*10e-6 (uMol/mouse). The data set is classed as functional. The method, boiled down: as §1
For data set [6], the system named is B16. Briefly: Binding of radioiodinated compound in B16 cells as a function of specific activity for blood at 6 hr after injecting at 1.8*10e-6 (uMol/mouse). The class given is functional. In short, it runs like this:
as §1

Data set [7] has as its system B16. Briefly: Binding of radioiodinated compound in B16 cells as a function of specific activity for melanoma at 1 hr after injecting at 1.5*10e-3 (uMol/mouse). The class given is functional. The method, boiled down:
as §1

Data set [8] concerns B16. Briefly: Binding of radioiodinated compound in B16 cells as a function of specific activity for melanoma at 1 hr after injecting at 1.5(umol/mouse). The data set is classed as functional. In short, it runs like this:
as §1

For data set [9], the system named is B16. Briefly: Binding of radioiodinated compound in B16 cells as a function of specific activity for blood at 6 hr after injecting at 1.5(umol/mouse). The class given is functional. The method, boiled down:
as §1

The test system of data set [10] is B16. Briefly: Binding of radioiodinated compound in B16 cells as a function of specific activity for blood at 1 hr after injecting at 1.5*10e-3 (uMol/mouse). The data set is classed as functional. In short, it runs like this: as §1
The test system of data set [11] is B16. Briefly: Binding of radioiodinated compound in B16 cells as a function of specific activity for melanoma at 6 hr after injecting at 1.5(umol/mouse). The class given is functional. The method, boiled down: as §1
Data set [12] deals with B16. Briefly: Binding of radioiodinated compound in B16 cells as a function of specific activity for blood at 6 hr after injecting at 1.5*10e-3 (uMol/mouse). The class given is functional. In short, it runs like this: as §1
Data set [13] concerns B16. Briefly: Binding of radioiodinated compound in B16 cells as a function of specific activity for blood at 1 hr after injecting at 1.8*10e-6 (uMol/mouse). The class given is functional. In short, it runs like this: as §1
The subject of data set [14] is Mus musculus. Briefly: Biodistribution was studied by injecting intravenously into C57B1/6 mice bearing subcutaneously transplanted B16 lung after 6 hr. The data set is classed as ADME, organism-based. The settings on record: in vivo, iv.
The test system of data set [15] is Mus musculus. Briefly: Biodistribution was studied by injecting intravenously into C57B1/6 mice bearing subcutaneously transplanted B16 melanoma after 1 hr. The data set is classed as ADME, organism-based. The settings on record: in vivo, iv.
Data set [16] concerns Mus musculus. Briefly: Biodistribution was studied by injecting intravenously into C57B1/6 mice bearing subcutaneously transplanted B16 liver after 6 hr. The class given is ADME, organism-based. The settings on record: in vivo, iv.
Data set [17] has as its system Mus musculus. Briefly: Biodistribution was studied by injecting intravenously into C57B1/6 mice bearing subcutaneously transplanted B16 spleen after 1 hr. The class given is ADME, organism-based. The settings on record: in vivo, iv.
Data set [18] can be described thus: Selectivity parameter calculated as the mean of 8 melanoma / non target tissue ratio at 6 hr postinjection. The class given is functional. In short, it runs like this: (§3)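 Tissue radioactivity was γ-counted as % ID/g. Selectivity (M/NTT) is the mean of the 8 melanoma/nontarget tissue ratios: blood, heart, lung, spleen, liver, kidney, muscle and brain. n = 3.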

Data set [19] concerns Mus musculus. Briefly: Biodistribution was studied by injecting intravenously into C57B1/6 mice bearing subcutaneously transplanted B16 […] after 6 hr. The data set is classed as ADME, organism-based. The following applies: in vivo, iv.
The test system of data set [20] is Mus musculus. Briefly: Biodistribution was studied by injecting intravenously into C57B1/6 mice bearing subcutaneously transplanted B16 melanoma after 6 hr. The class given is ADME, organism-based. The following applies: in vivo, iv.
The test system of data set [21] is Mus musculus. Briefly: Biodistribution was studied by injecting intravenously into C57B1/6 mice bearing subcutaneously transplanted B16 blood after 1 hr. The data set is classed as ADME, organism-based. The following applies: in vivo, iv.
The test system of data set [22] is Mus musculus. The data set is described as §2. The settings on record: in vivo. The class given is ADME, organism-based, Urine.
The test system of data set [23] is Mus musculus. Briefly: Biodistribution was studied by injecting intravenously into C57B1/6 mice bearing subcutaneously transplanted B16 kidney after 1 hr. The data set is classed as ADME, organism-based. The following applies: in vivo, iv.
Data set [24] can be described thus: Selectivity parameter calculated as the mean of 8 melanoma / non target tissue ratio at 1 hr postinjection. The class given is functional. The method, boiled down: as §3
Data set [25] is described as follows: The lipophilicity was measured in an octanol/water system at pH 7.4. The data set is classed as physicochemical. In short, it runs like this:
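HPLC-purified no-carrier-added radioiodinated benzamide was added to 0.067 M phosphate buffer at pH 7.4 with an equal volume of 1-octanol. The mixture was vortexed to equilibrium, centrifuged and the phases separated. Each phase was γ-counted, with log P = log(cpm octanol/cpm buffer).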

Data set [26] deals with Mus musculus. Briefly: Biodistribution was studied by injecting intravenously into C57B1/6 mice bearing subcutaneously transplanted B16 brain after 6 hr. The settings on record: in vivo, iv. The class given is ADME, organism-based.
Data set [27] deals with Mus musculus. Briefly: Biodistribution was studied by injecting intravenously into C57B1/6 mice bearing subcutaneously transplanted B16 heart after 1 hr. The following applies: in vivo, iv. The class given is ADME, organism-based.
Data set [28] concerns Mus musculus. Briefly: Biodistribution was studied by injecting intravenously into C57B1/6 mice bearing subcutaneously transplanted B16 brain after 1 hr. The class given is ADME, organism-based. The following applies: in vivo, iv.
Data set [29] deals with Mus musculus. Briefly: Biodistribution was studied by injecting intravenously into C57B1/6 mice bearing subcutaneously transplanted B16 muscle after 1 hr. The class given is ADME, organism-based, Muscle tissue. The settings on record: in vivo, iv.
Data set [30] relates to Mus musculus. Briefly: Biodistribution was studied by injecting intravenously into C57B1/6 mice bearing subcutaneously transplanted B16 heart after 6 hr. The data set is classed as ADME, organism-based. The settings on record: in vivo, iv.
The test system of data set [31] is Mus musculus. Briefly: Biodistribution was studied by injecting intravenously into C57B1/6 mice bearing subcutaneously transplanted B16 lung after 1 hr. The data set is classed as ADME, organism-based. The following applies: in vivo, iv.
For data set [32], the system named is Mus musculus. Briefly: Biodistribution was studied by injecting intravenously into C57B1/6 mice bearing subcutaneously transplanted B16 blood after 6 hr. The class given is ADME, organism-based. The following applies: in vivo, iv.
For data set [33], the system named is Mus musculus. Briefly: Biodistribution was studied by injecting intravenously into C57B1/6 mice bearing subcutaneously transplanted B16 kidney after 6 hr. The settings on record: in vivo, iv. The data set is classed as ADME, organism-based.
Data set [34] deals with Mus musculus. Briefly: Biodistribution was studied by injecting intravenously into C57B1/6 mice bearing subcutaneously transplanted B16 liver after 1 hr. The data set is classed as ADME, organism-based. The following applies: in vivo, iv.
Data set [35] has as its system Mus musculus. Briefly: Biodistribution was studied by injecting intravenously into C57B1/6 mice bearing subcutaneously transplanted B16 muscle after 6 hr. The class given is ADME, organism-based, Muscle tissue. The settings on record: in vivo, iv.

Each structure is given as a SMILES string.

`CCN(CC)CCNC(=O)c1ccc(I)cc1`: the ID/g was 9.32% in the data set with B16 [1]; 1.04% with B16 [3]; 15.5% in the data set with B16 [4]; 5.67% with B16 [5]; 0.17% in the data set on B16 [6]; 10% with B16 [7]. For the same molecule, the ID/g stood at 11.6% with B16 [8]; 0.1% with B16 [9]; 1.06% with B16 [10]; 14.6% in the data set with B16 [11]; 0.15% with B16 [12]; 0.65% in the data set on B16 [13]. For the same molecule, in the data set on Mus musculus [2], the ID is 66%.

As usually defined, the logD is lipophilicity at a set pH, counting ionised and neutral species. A low value points to a more hydrophilic compound. `CCN(CC)CCNC(=O)c1ccc(OC)c(I)c1`: the ID/g with Mus musculus [14] was 0.09%; in the data set with Mus musculus [15] it was 6.5%; in the data set with Mus musculus [16], 0.29%; in the data set with B16 [1], 4.14%; with Mus musculus [17], 0.39%; with Mus musculus [19], 0.05%. Besides, the ID/g with B16 [3] was found to be 0.78%; in the data set on B16 [4] it was 5.27%; with Mus musculus [20], 4.14%; in the data set on B16 [5], 6.5%; in the data set with B16 [6] it was 0.04%; in the data set with Mus musculus [21], 0.2%. Also, the ID/g in the data set with Mus musculus [23] is 0.93%; in the data set with Mus musculus [26], 0.01%; in the data set with B16 [7], 4.86%; with B16 [8], 5.41%; in the data set on B16 [9], 0.29%; in the data set on B16 [10], 1.03%. For the same molecule, the ID/g in the data set with B16 [11] is 3.72%; in the data set with B16 [12] it was 0.24%; in the data set on Mus musculus [27] it was 0.25%; in the data set on Mus musculus [28], 0.1%; with Mus musculus [29] it was 0.19%; in the data set on Mus musculus [30], 0.05%. Moreover, the ID/g stood at 0.2% in the data set with B16 [13]; 0.69% in the data set on Mus musculus [31]; 0.04% with Mus musculus [32]; 0.17% in the data set with Mus musculus [33]; 2.62% in the data set with Mus musculus [34]; 0.03% in the data set with Mus musculus [35]. Also, the results for the Ratio in data set [18] and in data set [24] were 129 and 24, respectively. Moreover, the ID with Mus musculus [22] came out at 82%. Further, the logD in data set [25] stood at 1.13.

These data come from ChEMBL document CHEMBL1133087, “Radioiodinated N-(2-diethylaminoethyl)benzamide derivatives with high melanoma uptake: structure-affinity relationships, metabolic fate, and intracellular localization” (J Med Chem, 2000).
